# Results of several laboratories.
# Lines come from different studies, so protocols differ.
# Target: Casein kinase I isoform gamma-1 (CSNK1G1, Homo sapiens, UniProt Q9HCP0)
SMILES,effect on,method,concentration,remaining binding [%]
c1cncc(-c2cccc(Nc3nccc(NC4CCCCC4)n3)c2)c1,binding,competition with immobilised ligand,10 µM,89
C[C@@H]1CN(c2cc(-c3nn(C)c4ccc(OC5(C)CC5)cc34)ncn2)C[C@H](C)O1,cell-free assay,competition with immobilised ligand,1 µM,89
CN(C)c1nccc(-c2cnn3ncccc23)n1,binding,,1 µM,100
FC(F)(F)Oc1cccc(-c2cnc3ccc(-c4ccncc4)nn23)c1,cell-free assay,competition with immobilised ligand,5 µM,67
O=C(Nc1c[nH]nc1C(=O)NC1CCNCC1)c1cc(F)cc(F)c1,binding,competition with immobilised ligand,1 µM,89
COc1cnc(Nc2cccc(S(N)(=O)=O)c2)nc1N1CCN(c2ccccc2)C(=O)C1,binding,competition with immobilised ligand,1 µM,100
Cn1nc(C(=O)NCc2ccc(C(=O)O)cc2)cc1-c1ccc2[nH]ccc2c1,cell-free assay,competition with immobilised ligand,0.1 µM,91
C[C@@H]1CCN(c2nccc(-c3cnn4ncccc34)n2)C1,binding,,1 µM,87
NS(=O)(=O)c1cc(NC(=O)Cc2ccccc2)ccc1Oc1cccc(Cl)c1,cell-free assay,competition with immobilised ligand,1 µM,89
O=C(c1ccc(Nc2ncc(Cl)c(-c3ccc(Cl)s3)n2)cc1)N1CCC(N2CCCC2)CC1,binding,competition with immobilised ligand,1 µM,80
CC(=O)c1c(NS(C)(=O)=O)c2cc(-c3ccc(Cl)cc3)c(-c3ccc(Cl)cc3Cl)nc2n(C)c1=O,cell-free assay,competition with immobilised ligand,1 µM,92
O=C(NCCCN1CCOCC1)c1ccc(Nc2ncc(Cl)c(-c3ccc(Cl)s3)n2)cc1,binding,competition with immobilised ligand,1 µM,88
CN(C)c1nccc(-c2cnc3ncccn23)n1,binding,,1 µM,81
Nc1ncc2c(n1)-c1c([nH]c3ccc(C#CC4CC4)cc13)CCCC2,binding,competition with immobilised ligand,1 µM,79
N[C@H]1CCN(c2nccc(-c3cnn4ncccc34)n2)C1,binding,,1 µM,82
CO[C@@H](C)c1c(Nc2ccc([C@H](N(C)C(=O)C3CCS(=O)(=O)CC3)C(F)(F)F)cc2)cnc2cc(Cl)nn12,cell-free assay,competition with immobilised ligand,1 µM,100
O=C(NCCCN1CCOCC1)c1ccc(Nc2nccc(-c3cc4ccccc4s3)n2)cc1,binding,competition with immobilised ligand,1 µM,81
CN(c1nccc(-c2cnn3ncccc23)n1)C1CC1,binding,,1 µM,100
